Common to all, as to assay type: functional
Test [1] relates to Mus musculus. Put plainly: Mortality rate in Trypanosoma cruzi Y infected IFN-gamma knock out C57BL/6 mouse Chagas disease model at 100 mg/kg, po after 20 days. Summed up: (§1)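 Male C57BL/6 mice aged 8–10 weeks (wild-type or cytokine KO) were infected i.p. with 5,000 Y-strain blood trypomastigotes. Treatment was oral, 100 mg/kg once daily in water with arabic gum, from 4 dpi for 20 consecutive days. Deaths were recorded up to 60 dpi, and mortality was given as deaths/total. Mean survival time assigned survivors a death time of exactly 60 days. Log rank and Peto-Peto-Wilcoxon tests were used.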

Test [2] has as its system Mus musculus. Briefly: Effect on survival in Trypanosoma cruzi Y infected C57BL/6 mouse Chagas disease model assessed as mean survival time at 100 mg/kg, po after 20 days. Summed up: as §1
Test [3] concerns Trypanosoma cruzi. Briefly: Antimicrobial activity against Trypanosoma cruzi Y infected IFN-gamma knock out C57BL/6 mouse Chagas disease model assessed as percent of cured mouse at 100 mg/kg, po after 20 days. A digest of the protocol:
(§2)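 Male mice, 8–10 weeks, infected i.p. with 5,000 blood trypomastigotes (Y strain, passaged in Swiss-Webster mice). From 4 dpi, dosed orally once daily for 20 consecutive days in water with arabic gum. Fresh tail blood examined to 60 dpi. Aparasitemic mice were then bled (0.5 ml), and blood was cultured in LIT medium at 28°C for 30–60 days. Cure means negative by both methods.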

Test [4] deals with Mus musculus. Briefly: Mortality rate in Trypanosoma cruzi Y infected IL12 knock out C57BL/6 mouse Chagas disease model at 100 mg/kg, po after 20 days. Summed up:
as §1

Test [5] deals with Mus musculus. Briefly: Effect on survival in Trypanosoma cruzi Y infected IFN-gamma knock out C57BL/6 mouse Chagas disease model assessed as mean survival time at 100 mg/kg, po after 20 days. Summed up: as §1
The test system of test [6] is Trypanosoma cruzi. Briefly: Antimicrobial activity against Trypanosoma cruzi Y infected wild type C57BL/6 mouse Chagas disease model assessed as percent of cured mouse at 100 mg/kg, po after 20 days. A digest of the protocol:
as §2

Test [7] has as its system Mus musculus. Briefly: Mortality rate in Trypanosoma cruzi Y infected wild type C57BL/6 mouse Chagas disease model at 100 mg/kg, po after 20 days. A digest of the protocol:
as §1

Test [8] concerns Mus musculus. Briefly: Effect on survival in Trypanosoma cruzi Y infected IL12 knock out C57BL/6 mouse Chagas disease model assessed as mean survival time at 100 mg/kg, po after 20 days. Summed up: as §1
In test [9] the test system is Trypanosoma cruzi. Put plainly: Antimicrobial activity against Trypanosoma cruzi Y infected IL12 knock out C57BL/6 mouse Chagas disease model assessed as percent of cured mouse at 100 mg/kg, po after 20 days. A digest of the protocol: as §2
The subject of test [10] is Trypanosoma cruzi. Briefly: Antimicrobial activity against Trypanosoma cruzi Y infected IFN-gamma knock out C57BL/6 mouse Chagas disease model assessed as percent of cured mouse at 20 mg/kg, po twice daily after 20 days. A digest of the protocol: (§3)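 Male C57BL/6 mice aged 8–10 weeks (wild-type, IL-12p40 KO or IFN-γ KO) were infected i.p. with 5,000 blood trypomastigotes of the Y strain. From 4 dpi they were dosed orally at 20 mg/kg/day, split into two daily doses, for 20 consecutive days, in 2% methylcellulose with 0.5% Tween 80. Mice negative on fresh blood at 60 dpi had 0.5 ml orbital blood cultured in LIT medium at 28°C for 30–60 days. Cure meant negative on both tests.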

Test [11] has as its system Mus musculus. Briefly: Mortality rate in Trypanosoma cruzi Y infected IFN-gamma knock out C57BL/6 mouse Chagas disease model at 20 mg/kg, po twice daily after 20 days. A digest of the protocol: (§4)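 Male C57BL/6 mice aged 8–10 weeks (wild-type or cytokine KO) were infected i.p. with 5,000 Y-strain blood trypomastigotes. From 4 dpi they received 20 mg/kg/day orally, split into two daily doses, for 20 days, in 2% methylcellulose with 0.5% Tween 80. Deaths were tracked to 60 dpi, and mortality was given as deaths/total. Mean survival time counted survivors as dying at 60 days. Log rank and Peto-Peto-Wilcoxon tests were used.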

The subject of test [12] is Mus musculus. Put plainly: Mortality rate in Trypanosoma cruzi Y infected IL12 knock out C57BL/6 mouse Chagas disease model at 20 mg/kg, po twice daily after 20 days. Summed up:
as §4

Test [13] deals with Trypanosoma cruzi. Briefly: Antimicrobial activity against Trypanosoma cruzi Y infected wild type C57BL/6 mouse Chagas disease model assessed as percent of cured mouse at 20 mg/kg, po twice daily after 20 days. A digest of the protocol:
as §3

In test [14] the test system is Mus musculus. Briefly: Effect on survival in Trypanosoma cruzi Y infected IFN-gamma knock out C57BL/6 mouse Chagas disease model assessed as mean survival time at 20 mg/kg, po twice daily after 20 days. A digest of the protocol: as §4
Test [15] has as its system Mus musculus. Put plainly: Mortality rate in Trypanosoma cruzi Y infected wild type C57BL/6 mouse Chagas disease model at 20 mg/kg, po twice daily after 20 days. A digest of the protocol:
as §4

Test [16] relates to Trypanosoma cruzi. Put plainly: Antimicrobial activity against Trypanosoma cruzi Y infected IL12 knock out C57BL/6 mouse Chagas disease model assessed as percent of cured mouse at 20 mg/kg, po twice daily after 20 days. A digest of the protocol:
as §3

The test system of test [17] is Mus musculus. Put plainly: Effect on survival in Trypanosoma cruzi Y infected IL12 knock out C57BL/6 mouse Chagas disease model assessed as mean survival time at 20 mg/kg, po twice daily after 20 days. A digest of the protocol: as §4
Test [18] relates to Mus musculus. Briefly: Effect on survival in Trypanosoma cruzi Y infected C57BL/6 mouse Chagas disease model assessed as mean survival time at 20 mg/kg, po twice daily after 20 days. Summed up: as §4

SMILES strings stand for the structures.

Take `O=C(Cn1ccnc1[N+](=O)[O-])NCc1ccccc1` [BENZNIDAZOLE]: the Activity in the test on Mus musculus [1] is reported as 100%; with Trypanosoma cruzi [3] it was 0%; with Mus musculus [4], 17%; in the test on Trypanosoma cruzi [6], 86%; in the test on Mus musculus [7], 0%; in the test on Trypanosoma cruzi [9] it was 39%. Besides, the MST in the test with Mus musculus [2] was over 60 days; with Mus musculus [5], 42.1 days; in the test on Mus musculus [8], 59.6 days.
In the case of `CC[C@@H]([C@H](C)O)n1ncn(-c2ccc(N3CCN(c4ccc(OC[C@@H]5CO[C@@](Cn6cncn6)(c6ccc(F)cc6F)C5)cc4)CC3)cc2)c1=O` [POSACONAZOLE], the Activity in the test on Trypanosoma cruzi [10] is reported as 15%; in the test on Mus musculus [11], 30%; in the test on Mus musculus [12] it was 23%; with Trypanosoma cruzi [13], 89%; in the test with Mus musculus [15], 0%; in the test with Trypanosoma cruzi [16], 35%. For the same molecule, the MST was 52.1 days with Mus musculus [14], 59.2 days in the test with Mus musculus [17] and over 60 days in the test with Mus musculus [18].

The values are drawn from ChEMBL document CHEMBL1146194, “The Anti-Trypanosoma cruzi activity of posaconazole in a murine model of acute Chagas' disease is less dependent on gamma interferon than that of benznidazole” (2007).
